Data on 2 compounds can be found in article PMC4427609 (Drug Design, Development and Therapy, 2015).

Assay type in all cases: in vivo, rat
Data set [1] deals with Sprague-Dawley rats. As to conditions: third day post STZ, mean ± SEM, n=10; for ALP (alkaline phosphatase) / ALT (alanine aminotransferase) / AST (aspartate aminotransferase) / Albumin / Creatinine / GGT (gamma-glutamyl transferase) / Urea: serum. The essentials:
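Male SD rats got blank injections (no STZ), one STZ dose, or two STZ doses over 2 days. STZ was freshly dissolved in 0.1 M citrate buffer pH 4.5 and given at 80 mg/kg ip. On day 3 rats were fasted for 18 h with water ad libitum. They were then staged by glucose: Stage 0 <200, Stage 1 200–450, Stage 2 451–750 mg/dL.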

Data set [2] relates to Sprague-Dawley rats. Briefly: Histopathology of liver, kidney and pancreas of STZ-induced diabetic rats. Conditions: hematoxylin and eosin, light microscope. The method, boiled down: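 Diabetes was induced in male SD rats with freshly dissolved STZ (0.1 M citrate, pH 4.5), 80 mg/kg ip, two doses over 2 days; diabetic meant fasting glucose >200 mg/dL. Liver, kidney and pancreas from diabetic and nondiabetic rats were taken immediately after sacrifice and fixed in 10% phosphate-buffered formalin. Tissue was paraffin-embedded, cut at 5 μm, H&E-stained and examined by light microscopy.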

For data set [3], the system named is STZ diabetic and nondiabetic rats. Briefly: Effect of insulin dose on STZ diabetic and nondiabetic rats. As to conditions: insulin 6 IU/kg subcutaneously, 2 hours, mean ± SEM, n=10.
The nature of data set [4]: Serum insulin pharmacokinetics in STZ diabetic and nondiabetic rats. As to conditions: insulin 4 IU/kg subcutaneously; result in words.
Where [5] appears, read: Stage 1 diabetic rats (200–450 mg/dL).
The mark [6] stands for this setting: Stage 2 diabetic rats (451–750 mg/dL).

Read-outs that look alike come from different tables or passages of the source.

With `CN(N=O)C(=O)N[C@H]1C(O)O[C@H](CO)[C@@H](O)[C@@H]1O` (mixture of isomers) [STZ, streptozotocin], in the data set on Sprague-Dawley rats [1] (setting [5]), the “Glucose (heart)” value is 439 ± 20.9 mg/dL, the “ALP (alkaline phosphatase)” value was 247±47.5 IU/L, the “ALT (alanine aminotransferase)” value was determined as 88±18.8 IU/L and the “AST (aspartate aminotransferase)” value is recorded as 131.4±23.1 IU/L. Also, in the data set with Sprague-Dawley rats [1] (setting [5]), the Albumin amounted to 4.5 ± 0.3 g/dL, the Creatinine was determined as 1.1 ± 0.3 mg/dL, the “GGT (gamma-glutamyl transferase)” value is 3.4±0.8 IU/L and the Urea came out at 70.7 ± 10.2 mg/dL. Moreover, in the data set on Sprague-Dawley rats [1] (setting [6]), the “Glucose (heart)” value came to 668 ± 34.5 mg/dL, the “ALP (alkaline phosphatase)” value is 322.7±25.5 IU/L, the “ALT (alanine aminotransferase)” value came out at 80.1±8.1 IU/L and the “AST (aspartate aminotransferase)” value is recorded as 151.8±22.9 IU/L. Further, in the data set with Sprague-Dawley rats [1] (setting [6]), the Albumin was 4.9 ± 0.2 g/dL, the Creatinine was 1.6 ± 0.2 mg/dL, the “GGT (gamma-glutamyl transferase)” value is recorded as 9.5±4.1 IU/L and the Urea came to 148.8 ± 9.3 mg/dL. In addition, in the data set with Sprague-Dawley rats [2], the “Histology of kidney sections” value was “tubular atrophy and increased vacuolization of renal tubular epithelial cells”; the “Histology of liver sections” value was “clear diffused hepatic steatosis”.

For “insulin: Recombinant human (rh) insulin powder from Biocon, dissolved in Tris buffer (pH 7), injected subcutaneously”, the results for the “minimum percentage of glucose level” value in data set [3] (STZ diabetic rats) and in data set [3] (nondiabetic rats) were 13.4%±1% and 40.7%±4%, respectively. The “AUC of diabetic rats compared to nondiabetic rats” value in data set [4] is recorded as “doubled”.
